In the library only some 2% were active in any assay of this set; here they are far more common.
HSP90 refold inh = HSP90 refolding inhibition in rabbit reticulocyte lysate; luciferase refolding luminescence, 3 h; inhibition, % at 5.6 µM; actives 0.91% (n = 290,000); AID 1789;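 active = inhibition above the screen-wide mean plus 3 SD, computed separately per campaign, cut at about 16% in these data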;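 note: 0% = DMSO wells and 100% = 60 µM geldanamycin wells; inhibitors lower the luminescence because luciferase stays unfolded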
STAT1 blocker = STAT1 signaling inhibition. AID 920. actives 0.35% (n = 200,000). NIH 3T3 STAT1-luciferase reporter, IFN-gamma, luminescence. inhibition, % at 5.5 µM;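 active = inhibition above a set limit, the mean inhibition across all tested compounds plus 3 SD, cut at about 34% in these data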;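 note: 0% = IFN-gamma with DMSO and 100% = IFN-gamma with 300 µM nifuroxazide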
STAT3 act = STAT3 signaling activation. U3A cells, IL-6 STAT3-luciferase reporter, luminescence; 100% = signal with IL-6 EC80 alone. activation (% of control), % at 5.6 µM. actives 0.91% (n = 190,000);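 active = activation above the screen-wide mean of compound activation plus 3 SD, cut at about 130% in these data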;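 note: 0% = background luminescence of wells with medium and substrate only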
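Test system: Human STAT1-deficient U3A cells with stable STAT3-luciferase reporter | Also added: Interleukin-6, 33 ng/mL | Timing: Compound pre-incubation 1 h before IL-6, then 6 h stimulation at 37 °C | Technique: Luciferase reporter luminescence | Read-out: Percent of IL-6-only median luminescence | Benchmarks: IL-6-only wells as 100% reference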
STAT3 blocker = reduces IL-6 driven STAT3 reporter signal | inhibition, % at 5.5 µM | actives 0.89% (n = 190,000) | U3A cells, IL-6 STAT3-luciferase reporter, luminescence; host cell line lacks STAT1;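 active = inhibition above the mean inhibition across all screened compounds plus 3 SD, cut at about 44% in these data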;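 note: 0% = DMSO only wells and 100% = 100 µM nifuroxazide control wells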
HSP90 confirm = HSP90 inhibition, confirmation assay. actives 64% (n = 2,300). inhibition, % at 5.9 µM. shares compounds with HSP90 refold inh. rabbit reticulocyte lysate, luciferase refolding luminescence, 3 h; in the data active = inhibition above about 18%;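 note: 0% = vehicle wells and 100% = reference inhibitor wells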
luciferase ctr = firefly luciferase inhibition, HSP90 counter-screen; shares compounds with HSP90 refold inh; purified native firefly luciferase, luminescence; inhibition, % at 5.9 µM; actives 48% (n = 2,300); AID 1847;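 active = inhibition above the mean inhibition of all tested sample wells plus 3 SD, cut at about 10% in these data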;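 note: 0% = DMSO with luciferase and 100% = wells lacking luciferase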
Target sequence (P08659 whole entry, looked up): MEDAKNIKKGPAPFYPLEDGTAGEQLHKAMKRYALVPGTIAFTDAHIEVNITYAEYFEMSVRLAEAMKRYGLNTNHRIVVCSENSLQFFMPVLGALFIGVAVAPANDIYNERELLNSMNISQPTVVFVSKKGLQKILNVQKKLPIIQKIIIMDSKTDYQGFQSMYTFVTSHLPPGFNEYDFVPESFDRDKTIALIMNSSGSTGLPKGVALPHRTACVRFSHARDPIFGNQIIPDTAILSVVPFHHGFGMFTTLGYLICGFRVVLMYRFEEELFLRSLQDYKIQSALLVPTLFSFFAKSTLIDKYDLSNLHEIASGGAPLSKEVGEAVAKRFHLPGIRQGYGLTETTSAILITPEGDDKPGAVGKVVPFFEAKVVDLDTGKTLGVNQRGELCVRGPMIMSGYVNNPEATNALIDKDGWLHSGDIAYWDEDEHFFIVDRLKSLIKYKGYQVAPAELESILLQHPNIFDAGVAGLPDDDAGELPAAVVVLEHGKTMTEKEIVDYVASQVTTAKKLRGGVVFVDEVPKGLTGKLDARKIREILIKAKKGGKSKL
* hit, by the source's call; nt = not tested or not shown.

SMILES | HSP90 refold inh | STAT1 blocker | STAT3 act | STAT3 blocker | HSP90 confirm | luciferase ctr
Nc1c(-c2ccccc2)cnn1-c1ccc(C(=O)O)cc1 | 25* | -36 | 102 | -2 | 42* | 4
CCOC(=O)c1csc(COc2ccc(OC)cc2)n1 | 20* | nt | nt | nt | 52* | -13
CC(=O)Nc1ccc(NC(=O)Cn2cnc3c(cnn3C(C)(C)C)c2=O)cc1 | -3 | -3 | 111 | -10 | nt | nt
CC(C)Cc1nnc(NC(=O)CCC(=O)NCc2ccccc2Cl)s1 | 3 | nt | nt | nt | nt | nt
O=C1OCCC1Sc1nnc(-c2ccc(Cl)cc2Cl)o1 (configuration not stated) | 33* | nt | nt | nt | 67* | 57*
Clc1cccc(-c2nc(-c3ccccn3)no2)c1 | 57* | 54* | 33 | 81* | 82* | 76*
Cc1ccc(S(=O)(=O)N2CCC(C(=O)NCCc3ccccn3)CC2)cc1 | -2 | 3 | 104 | -3 | nt | nt
Cc1cc(NC(=O)NC(=O)c2ccc(F)cc2F)n[nH]1 | 23* | -53 | 73 | 34 | 39* | 26*
N/C(=N\OC(=O)c1cc(Br)ccc1Cl)c1ccccn1 | 1 | -28 | 118 | -16 | nt | nt
Cc1ccc(/C(N)=N/OC(=O)c2ccco2)cc1 | 8 | 6 | 77 | 31 | nt | nt
COc1ccc(-c2cc3nc(CCl)[nH]c(=O)c3s2)cc1 | 50* | nt | nt | nt | 56* | 59*
CSc1ccc(NC(=O)Nc2cc(C)ccn2)cc1 | 14 | nt | nt | nt | 55* | 49*
O=C(Nc1nc(-c2ccccc2)ns1)c1ccncc1 | -2 | nt | nt | nt | nt | nt
C=CCNc1nc(-c2c(C)nc3sccn23)cs1 | -2 | 1 | 84 | 22 | nt | nt
COC(=O)c1ccccc1NC(=O)C1CC(c2ccccc2O)=NO1 (configuration not stated) | -3 | 1 | 99 | 4 | nt | nt
CCOC(=O)C1CCCN(C(=O)c2ccc3nc(-c4cccc(OC)c4)oc3c2)C1 (configuration not stated) | 21* | nt | nt | nt | 36* | 25*
O=C(NCCCN1CCCC1=O)c1cc(-c2cccnc2)nc2ccc(Cl)cc12 | 28* | 4 | 100 | 1 | -3 | -4
COc1cccc(C2=CC(c3ccc(OC)c(OC)c3)NC(=S)N2)c1 (configuration not stated) | -2 | nt | nt | nt | nt | nt
O=C1NC(=O)/C(=C\c2ccc(OCc3cccc(C(=O)O)c3)c(Cl)c2)N1 | 31* | 71* | 42 | 73* | 45* | 50*
c1ccc2nc(-c3ccc(N4CCOCC4)cc3)ccc2c1 | 27* | 68* | 22 | 99* | 80* | 71*
COc1ccccc1CNS(=O)(=O)c1cccs1 | -5 | nt | nt | nt | nt | nt
CCN(CC)c1ccc(C2C(C(=O)OC(C)C)C(=O)CC(C)(O)C2C(=O)OC(C)C)cc1 (configuration not stated) | 32* | -2 | 97 | 10 | 2 | -2
CC(=O)/C=C(\C)Nc1ccccc1O | 18* | nt | nt | nt | 26* | -8
COc1ccc(/C=N/Nc2nc3ccccc3[nH]2)c(OC)c1OC | 27* | nt | nt | nt | 54* | 62*
Cc1ccc(N(CC(=O)NC2CCCCC2)C(=O)CNC(=O)c2ccco2)c(C)c1 | -3 | nt | nt | nt | nt | nt
SMILES | HSP90 refold inh | STAT1 blocker | STAT3 act | STAT3 blocker | HSP90 confirm | luciferase ctr
O=C(Nc1cccc(-c2nc3ncccc3o2)c1)c1sc2ccccc2c1Cl | 20* | -1 | 95 | 12 | -6 | -16
Cc1ccc(N2CCN(S(=O)(=O)c3c(C)nc4scc(C)n4c3=O)CC2)c(C)c1 | 0 | nt | nt | nt | nt | nt
COc1ccc(/C=N/NS(=O)(=O)c2ccc(C)cc2)cc1OC(=O)c1ccccc1 | 0 | 0 | 96 | 11 | nt | nt
Cc1c(/C=N/Nc2ccc(C(=O)O)cc2)c2ccccc2n1C | 42* | nt | nt | nt | 38* | 26*
CCCc1ccc(OCc2ccc(C(=O)N3CCSCC3)o2)cc1 | 52* | nt | nt | nt | 55* | 8
CC(NC(=O)CSc1nnc(-c2cccnc2)n1N)c1ccccc1 (configuration not stated) | 18* | 5 | 87 | 23 | 0 | -7
CCCOc1ccc(-c2c(C(=O)N/N=C/c3cccs3)nnn2-c2nonc2N)cc1 | 1 | nt | nt | nt | nt | nt
CCc1nc2ccccc2c(C(=O)Nc2ccc(F)cc2)c1C | -1 | nt | nt | nt | nt | nt
CCOc1ccc(-c2nc(CSCC(=O)N3CCN(C(=O)c4ccco4)CC3)c(C)o2)cc1 | 37* | -1 | 100 | 9 | 46* | -5
COC(=O)c1ccc(Oc2coc3cc(OCc4ccc([N+](=O)[O-])cc4)ccc3c2=O)cc1 | 6 | 3 | 97 | 5 | nt | nt
